Assay results published in ChEMBL document CHEMBL3352430, “4-Aminopyridyl-based CYP51 inhibitors as anti-Trypanosoma cruzi drug leads with improved pharmacokinetic profile and in vivo potency” (J Med Chem, 2014).
Activity calls are given as the source filed them. No cut-off for these calls is given here.

How the values were obtained:
Intestine [1] = assay: Drug uptake in mouse intestine at 50 mg/kg, po in 20% HP-beta-CD measured at 8 hrs post dose; assay type: ADME, organism-based; design: dose 50 mg/kg, route oral; conditions: in vivo
Outline: (§1)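 Female Swiss Webster mice, 8 weeks old, given a single 50 mg/kg oral gavage dose in 20% HPβCD or 20% Kolliphor. Tissues taken from three mice at 2 and 8 h post dose. Homogenized by probe sonication in PBS (1:4 w/v), protein precipitated with acetonitrile, and compound measured by LC-MS/MS in μM.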

Liver [2] = assay: Drug uptake in mouse liver at 50 mg/kg, po in 20% Kolliphor measured at 8 hrs post dose; assay type: ADME, organism-based; design: dose 50 mg/kg, route oral; conditions: in vivo; outline: as §1
Lung [3] = assay: Drug uptake in mouse lung at 50 mg/kg, po in 20% Kolliphor measured at 8 hrs post dose; assay type: ADME, organism-based; design: dose 50 mg/kg, route oral; conditions: in vivo; outline: as §1
Heart [4] = assay: Drug uptake in mouse heart at 50 mg/kg, po in 20% Kolliphor measured at 8 hrs post dose; assay type: ADME, organism-based; design: dose 50 mg/kg, route oral; conditions: in vivo; outline: as §1
[5] = Drug uptake in mouse fat at 50 mg/kg, po in 20% Kolliphor measured at 8 hrs post dose; assay type: ADME, organism-based, Adipose tissue; design: dose 50 mg/kg, route oral; conditions: in vivo; outline: as §1
[6] = Drug uptake in mouse skeletal muscle at 50 mg/kg, po in 20% Kolliphor measured at 8 hrs post dose; assay type: ADME, organism-based, Muscle tissue; design: dose 50 mg/kg, route oral; conditions: in vivo; outline: as §1
Liver [7] = assay: Drug uptake in mouse liver at 50 mg/kg, po in 20% HP-beta-CD measured at 8 hrs post dose; assay type: ADME, organism-based; design: dose 50 mg/kg, route oral; conditions: in vivo; outline: as §1
Lung [8] = assay: Drug uptake in mouse lung at 50 mg/kg, po in 20% HP-beta-CD measured at 8 hrs post dose; assay type: ADME, organism-based; design: dose 50 mg/kg, route oral; conditions: in vivo; outline: as §1
Heart [9] = assay: Drug uptake in mouse heart at 50 mg/kg, po in 20% HP-beta-CD measured at 8 hrs post dose; assay type: ADME, organism-based; design: dose 50 mg/kg, route oral; conditions: in vivo; outline: as §1
[10] = Drug uptake in mouse fat at 50 mg/kg, po in 20% HP-beta-CD measured at 8 hrs post dose; assay type: ADME, organism-based, Adipose tissue; design: dose 50 mg/kg, route oral; conditions: in vivo; outline: as §1
[11] = Drug uptake in mouse skeletal muscle at 50 mg/kg, po in 20% HP-beta-CD measured at 8 hrs post dose; assay type: ADME, organism-based, Muscle tissue; design: dose 50 mg/kg, route oral; conditions: in vivo; outline: as §1
Trypanosoma cruzi [12] = assay: Antitrypanosomal activity against Trypanosoma cruzi Y luc infected in mouse assessed as inhibition of parasitemia at 50 mg/kg, po bid in 20% HP-beta-CD administered for 4 consecutive days starting on day 3 of infection measured on day 7 post infection relative to vehicle-treated control; assay type: functional, organism-based; design: dose 50 mg/kg
Outline: (§2)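 Female Swiss Webster mice, 8 weeks old, infected ip with 10^5 T. cruzi Y luc trypomastigotes. Only mice with detectable luminescence on day 3 were treated. Compound given by oral gavage bid for four days, as a suspension in 20% HPβCD or a solution in 20% Kolliphor, five mice per group. Vehicle group and benznidazole 50 mg/kg served as controls. On day 7, mice were injected ip with 150 mg/kg d-luciferin and imaged after 5 min under isoflurane. Percent inhibition calculated against untreated mice; two-tailed paired t test.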

Trypanosoma cruzi [13] = assay: Antitrypanosomal activity against Trypanosoma cruzi Y luc infected in mouse assessed as inhibition of parasitemia at 25 mg/kg, po bid in 20% HP-beta-CD administered for 4 consecutive days starting on day 3 of infection measured on day 7 post infection relative to vehicle-treated control; assay type: functional, organism-based; design: dose 25 mg/kg; outline: as §2
Mus musculus [14] = assay: Toxicity in mouse assessed as weight loss at 12.5 to 50 mg/kg, po bid in 20% HP-beta-CD; assay type: organism-based; design: dose 12.5-50 mg/kg, route oral; conditions: in vivo
Outline: (§3)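 Mice in the four-day oral treatment study were given compound bid by gavage in 20% HPβCD or 20% Kolliphor. They were watched for weight loss, mobility problems and changes in appearance throughout dosing.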

Mus musculus [15] = assay: Toxicity in mouse assessed as mobility issues at 12.5 to 50 mg/kg, po bid in 20% HP-beta-CD; assay type: organism-based; design: dose 12.5-50 mg/kg, route oral; conditions: in vivo; outline: as §3
Mus musculus [16] = assay: Toxicity in mouse assessed as change in appearance at 12.5 to 50 mg/kg, po bid in 20% HP-beta-CD; assay type: organism-based; design: dose 12.5-50 mg/kg, route oral; conditions: in vivo; outline: as §3
Mus musculus [17] = assay: Toxicity in mouse assessed as weight loss at 12.5 to 50 mg/kg, po bid in 20% Kolliphor; assay type: organism-based; design: dose 12.5-50 mg/kg, route oral; conditions: in vivo; outline: as §3
Mus musculus [18] = assay: Toxicity in mouse assessed as mobility issues at 12.5 to 50 mg/kg, po bid in 20% Kolliphor; assay type: organism-based; design: dose 12.5-50 mg/kg, route oral; conditions: in vivo; outline: as §3
Mus musculus [19] = assay: Toxicity in mouse assessed as change in appearance at 12.5 to 50 mg/kg, po bid in 20% Kolliphor; assay type: organism-based; design: dose 12.5-50 mg/kg, route oral; conditions: in vivo; outline: as §3
[20] = biological target: Sterol 14-alpha demethylase (Trypanosoma cruzi (strain CL Brener), UniProt Q7Z1V1); assay: Binding affinity to Trypanosoma cruzi CYP51 by UV-vis titration method; conditions: read-out: Kd(app)
Sterol 14-alpha demethylase, sequence (Q7Z1V1 whole entry): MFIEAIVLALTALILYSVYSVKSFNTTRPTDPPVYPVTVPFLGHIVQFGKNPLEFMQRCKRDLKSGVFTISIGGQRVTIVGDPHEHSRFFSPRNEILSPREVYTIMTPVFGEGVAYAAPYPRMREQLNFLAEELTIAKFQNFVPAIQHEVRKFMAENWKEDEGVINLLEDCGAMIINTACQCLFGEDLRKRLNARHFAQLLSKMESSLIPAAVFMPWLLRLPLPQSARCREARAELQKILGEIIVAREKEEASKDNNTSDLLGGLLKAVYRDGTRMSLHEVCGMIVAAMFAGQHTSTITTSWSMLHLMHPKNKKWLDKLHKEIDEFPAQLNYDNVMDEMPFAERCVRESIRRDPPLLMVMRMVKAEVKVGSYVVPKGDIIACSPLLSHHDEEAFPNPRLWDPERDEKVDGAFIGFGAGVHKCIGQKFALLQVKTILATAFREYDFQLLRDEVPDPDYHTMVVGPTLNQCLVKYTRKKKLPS

Trypanosoma cruzi [21] = assay: Antitrypanosomal activity against Trypanosoma cruzi Y luc infected in mouse assessed as inhibition of parasitemia at 50 mg/kg, po bid in 20% Kolliphor administered for 4 consecutive days starting on day 3 of infection measured on day 7 post infection relative to vehicle-treated control; assay type: functional; outline: as §2
C2C12 = assay: Cytotoxicity against mouse C2C12 cells up to 10 uM; assay type: cell-based
Outline: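 Mouse C2C12 myoblasts infected with T. cruzi CA-I/72, then exposed at 24 h postinfection to compound at 10 μM down to 5 pM in 5-fold steps for 72 h at 37 °C. Cells fixed in paraformaldehyde, stained with DAPI and scored by automated imaging. Triplicate wells; uninfected and infected untreated wells as controls.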

[22] = Half life in mouse at 50 mg/kg, po in 20% Kolliphor; assay type: ADME, organism-based; design: dose 50 mg/kg, route oral; conditions: in vivo
Outline: (§4)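 Female Swiss Webster mice, 8 weeks old, given one oral gavage dose of 50 mg/kg as a 10 mg/mL preparation in the named vehicle (20% HPβCD suspension or 20% Kolliphor). Plasma sampled at about 0.25, 0.5, 1, 2, 4, 6, 8, 12 and 24 h, n = 3 per time point. Protein precipitated with 5 volumes acetonitrile, filtered, then LC-MS/MS. Values are averages of three mice.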

[23] = Half life in mouse at 50 mg/kg, po in 20% HP-beta-CD; assay type: ADME, organism-based; design: dose 50 mg/kg, route oral; conditions: in vivo; outline: as §4
[24] = Tmax in mouse at 50 mg/kg, po in 20% Kolliphor; assay type: ADME, organism-based; design: dose 50 mg/kg, route oral; conditions: in vivo; outline: as §4
[25] = Tmax in mouse at 50 mg/kg, po in 20% HP-beta-CD; assay type: ADME, organism-based; design: dose 50 mg/kg, route oral; conditions: in vivo; outline: as §4
[26] = Cmax in mouse at 50 mg/kg, po in 20% Kolliphor; assay type: ADME, organism-based; design: dose 50 mg/kg, route oral; conditions: in vivo; outline: as §4
[27] = Cmax in mouse at 50 mg/kg, po in 20% HP-beta-CD; assay type: ADME, organism-based; design: dose 50 mg/kg, route oral; conditions: in vivo; outline: as §4
[28] = AUClast in mouse at 50 mg/kg, po in 20% Kolliphor; assay type: ADME, organism-based; design: time 0 - last, dose 50 mg/kg, route oral; conditions: plasma; outline: as §4
[29] = AUClast in mouse at 50 mg/kg, po in 20% HP-beta-CD; assay type: ADME, organism-based, Plasma; design: time 0 - last, dose 50 mg/kg, route oral; conditions: plasma; outline: as §4
[30] = Clearance in mouse at 50 mg/kg, po in 20% Kolliphor; assay type: ADME, organism-based; design: dose 50 mg/kg, route oral; conditions: in vivo; outline: as §4
[31] = Clearance in mouse at 50 mg/kg, po in 20% HP-beta-CD; assay type: ADME, organism-based; design: dose 50 mg/kg, route oral; conditions: in vivo; outline: as §4
Intestine [32] = assay: Drug uptake in mouse intestine at 50 mg/kg, po in 20% Kolliphor measured at 8 hrs post dose; assay type: ADME, organism-based; design: dose 50 mg/kg, route oral; conditions: in vivo; outline: as §1

Structure (SMILES): O=C(N[C@H](Cc1c[nH]c2ccccc12)C(=O)Nc1ccncc1)c1ccc(N2CCN(c3ccc(F)cc3F)CC2)cc1F
- Drug uptake (Intestine [1]): Active
- Drug uptake (Liver [2]): Active
- Drug uptake (Lung [3]): Active
- Drug uptake (Heart [4]): Active
- Drug uptake [5]: Active
- Drug uptake [6]: Active
- Drug uptake (Liver [7]): Active
- Drug uptake (Lung [8]): Active
- Drug uptake (Heart [9]): Active
- Drug uptake [10]: Active
- Drug uptake [11]: Active
- inhibition (Trypanosoma cruzi [12]): Active
- inhibition (Trypanosoma cruzi [13]): Active
- Activity (Mus musculus [14]): Non-toxic
- Activity (Mus musculus [15]): Non-toxic
- Activity (Mus musculus [16]): Non-toxic
- Activity (Mus musculus [17]): Non-toxic
- Activity (Mus musculus [18]): Non-toxic
- Activity (Mus musculus [19]): Non-toxic
- Kd [20]: ≤ 10 nM
- inhibition in vivo at 50 mg/kg (Trypanosoma cruzi [21]): 98.4%
- Activity (C2C12): Non-toxic
- half-life [22]: 4.39 h
- half-life [23]: 6.88 h
- Tmax [24]: 2.33 h
- Tmax [25]: 4.67 h
- Cmax [26]: 5.94 µM
- Cmax [27]: 3.27 µM
- AUC(0-t) [28]: 29.6 µM·h
- AUC(0-t) [29]: 16.7 µM·h
- CL/F [30]: 38.8 mL/min/kg
- CL/F [31]: 42.8 mL/min/kg
- Drug uptake (Intestine [32]): Active
